Shown are actives, neighbours in structure and some others; about 2% of the full set was active somewhere.
SUMO1-SIM PPI = modulators of SUMO1 protein-protein interactions, primary screen, biochemical, uHTS; Small ubiquitin-related modifier 1 (Homo sapiens), P63165; SUMO1 binding to a labelled peptide, TR-FRET, 1 h; inhibition, % at 20 µM; 360,000 compounds, 0.33% hits; in the data active = inhibition above about 37%
Target sequence (P63165 whole entry, looked up): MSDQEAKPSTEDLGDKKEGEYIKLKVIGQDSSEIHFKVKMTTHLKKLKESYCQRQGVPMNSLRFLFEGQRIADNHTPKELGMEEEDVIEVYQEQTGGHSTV
DNMT1 inh = human DNMT1 methyltransferase inhibitors, primary screen, biochemical, molecular beacon, fluorescence, HinP1I cleavage, uHTS. AID 588458, 2011. inhibition (reported as % activation of signal), % at 10 µM. 360,000 compounds, 0.83% hits. DNA (cytosine-5)-methyltransferase 1 (Homo sapiens), P26358; in the data active = inhibition above about 50%
LMPTP inh = LMPTP phosphatase inhibitors, primary screen, biochemical, fluorescence intensity, uHTS. Low molecular weight phosphotyrosine protein phosphatase (Homo sapiens), P24666. recombinant LMPTP-A, OMFP fluorogenic substrate. inhibition, % at 20 µM. 360,000 compounds, 0.22% hits. AID 651560, 2012;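 active = compounds that cut the enzyme signal by at least half of the control window in the single-dose screen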;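 also: plate controls were DMSO wells with enzyme plus substrate for no effect and substrate without enzyme for full effect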
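Assay system: LMPTP-A phosphatase enzyme | Input: 0.625 nM enzyme | Also added: Fluorogenic phosphatase substrate OMFP at 400 µM final | Compound dosing: One test concentration per compound, 20 µM, with 3% DMSO overall | Schedule: 50 min enzyme reaction at room temperature, protected from light | Signal: Fluorescence intensity | Benchmarks: no-enzyme and uninhibited controls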
Scp-1 inhibitor = Scp-1 phosphatase inhibitors, primary screen, biochemical, colorimetric, uHTS; Recombinant Scp1, phosphopeptide, malachite green phosphate absorbance; inhibition, % at 20 µM; 340,000 compounds, 0.88% hits; AID 493091, 2011;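 active = inhibition above about 50% at 20 µM, limit read from the data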;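 also: plate controls were DMSO wells with enzyme for no effect and wells lacking enzyme for full effect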
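assay system = SCP-1 phosphatase catalytic domain, residues 76-261 | buffer or medium = 50 mM Tris acetate pH 5.5, 0.005% Tween-20, 10 mM MgCl2 | incubation = enzyme reaction 45 min at room temperature, colour 5 min, stabilisation 30 min | signal = Phosphate-binding colour reagent, absorbance read at 630 nm | measure = % inhibition at 20 µM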
CSN deneddyl inh = inhibitors of CSN-mediated cullin deneddylation, primary screen, biochemical, fluorescence polarization, uHTS; COP9 signalosome complex subunit 5 (Homo sapiens), Q92905; Purified CSN, SCF-Nedd8-OG deneddylation; 360,000 compounds, 0.38% hits; inhibition, % at 12.5 µM;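 active = pattern-corrected inhibition above about 35%, with an unprinted fluorescence ratio check between 0.5 and 1.5, limit read from the data, passing the limit was not always enough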;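 also: 0% = enzyme with substrate and 100% = substrate without enzyme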
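Detection – fluorescence polarization · System – HEK293T-derived human Csn5 enzyme · Controls – substrate-only high control, full reaction low control · Timing – 90 min, room temperature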
STEP inh = STEP phosphatase inhibitors, primary screen, biochemical, fluorescence intensity, uHTS; Tyrosine-protein phosphatase non-receptor type 5 (Homo sapiens), P54829; recombinant STEP, OMFP fluorogenic substrate; inhibition, % at 20 µM; 360,000 compounds, 0.25% hits;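 active = inhibition at 20 µM, scaled per plate between control wells, above about 37%, limit read from the data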;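 also: 0% = DMSO with enzyme and substrate and 100% = substrate only without enzyme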
Target sequence (P54829 whole entry, looked up): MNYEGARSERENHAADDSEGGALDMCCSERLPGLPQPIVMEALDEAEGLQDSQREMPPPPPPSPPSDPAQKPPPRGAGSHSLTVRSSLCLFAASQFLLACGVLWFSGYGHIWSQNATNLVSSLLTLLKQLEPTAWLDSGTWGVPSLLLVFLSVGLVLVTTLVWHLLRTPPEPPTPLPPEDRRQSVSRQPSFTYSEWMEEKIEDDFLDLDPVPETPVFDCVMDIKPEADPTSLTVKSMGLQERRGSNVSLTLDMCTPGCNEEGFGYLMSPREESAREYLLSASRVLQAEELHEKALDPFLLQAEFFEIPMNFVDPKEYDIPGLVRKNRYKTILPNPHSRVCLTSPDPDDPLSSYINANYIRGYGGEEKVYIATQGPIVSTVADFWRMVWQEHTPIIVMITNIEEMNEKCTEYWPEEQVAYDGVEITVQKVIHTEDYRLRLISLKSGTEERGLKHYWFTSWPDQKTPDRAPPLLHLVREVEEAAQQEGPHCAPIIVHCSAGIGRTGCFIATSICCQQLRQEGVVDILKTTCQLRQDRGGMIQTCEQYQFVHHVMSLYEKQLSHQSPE
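Measure: Control-normalized % inhibition with plate pattern correction | Test system: STEP phosphatase, cell-free reaction | Medium: pH 6.0 Bis-Tris with DTT and Tween 20 | Technique: Fluorescence, 480/540 nm | Times: Reaction 20 min, ambient temperature | Doses: Single compound dose of 20 µM, 1% DMSO final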
Starred values were filed as active, the others as inactive.

CCOc1ccccc1/C=C/c1nc2ccccc2[nH]c1=O was read as SUMO1-SIM PPI -10, DNMT1 inh 81*, LMPTP inh 2, Scp-1 inhibitor -7, CSN deneddyl inh 2 and STEP inh 1.
Cc1[nH]c(=O)c(C#N)cc1-c1csc(-c2ccccc2)n1 was read as SUMO1-SIM PPI 6, DNMT1 inh 15, LMPTP inh 60*, Scp-1 inhibitor 9, CSN deneddyl inh 9 and STEP inh -2.
For Cc1cc(=O)oc2cc(OCC(=O)Nc3ccc(CN4CCOCC4)cc3)c(Cl)cc12 the results were SUMO1-SIM PPI 4, DNMT1 inh 5, LMPTP inh 12, Scp-1 inhibitor -3, CSN deneddyl inh -3 and STEP inh -2.
`O=C(Nc1cccc(-c2cn3ccccc3n2)c1)c1cc2ccccc2oc1=O` gave SUMO1-SIM PPI -6, DNMT1 inh 43, LMPTP inh 75*, Scp-1 inhibitor 3, CSN deneddyl inh 116 and STEP inh 81*.
For CCN(CC)C(=O)CC(c1cc(OC)c(OC)c(OC)c1)c1c(OC)cc(OC)c2ccc(=O)oc12 (stereo not drawn) the results were SUMO1-SIM PPI -3, DNMT1 inh 9, LMPTP inh -2, Scp-1 inhibitor 6, CSN deneddyl inh 0 and STEP inh 1.
COc1ccc2nc(COC(=O)c3cccc([N+](=O)[O-])c3)c(C(C)=O)[n+]([O-])c2c1 was read as SUMO1-SIM PPI -7, DNMT1 inh -6, LMPTP inh 1, Scp-1 inhibitor -7, CSN deneddyl inh 3 and STEP inh 0.
Cn1ccnc1SCC(=O)Nc1cc(S(=O)(=O)N2CCOCC2)ccc1Cl was read as SUMO1-SIM PPI -2, DNMT1 inh -3, LMPTP inh -2, Scp-1 inhibitor -8, CSN deneddyl inh 3 and STEP inh 0.
Screening COC(=O)[C@H]1C[C@H](C(=O)O)[C@@H](C)C1(C)C returned SUMO1-SIM PPI 0, DNMT1 inh 2, LMPTP inh -1, Scp-1 inhibitor -3, CSN deneddyl inh 2 and STEP inh -2.
CC[C@H](C)/C=C/C1=CC2=C(Cl)C(=O)[C@@]3(C)OC(=O)C(C(=O)[C@H](C)[C@@H](C)O)=C3C2=CO1 was read as SUMO1-SIM PPI -3, DNMT1 inh 21, LMPTP inh 2, Scp-1 inhibitor -13, CSN deneddyl inh 49* and STEP inh -4.
Screening CN(C)c1ccc(/C=C/c2nc3ccccc3c(=O)n2-c2ccc(C(=O)O)cc2)cc1 returned SUMO1-SIM PPI -56, DNMT1 inh 15, LMPTP inh 0, Scp-1 inhibitor 64*, CSN deneddyl inh -76 and STEP inh -40.
N=C(N)c1ccc(N=Nc2c(O)ccc3c2[nH]c2ccccc23)cc1 was read as SUMO1-SIM PPI 129*, DNMT1 inh 51*, LMPTP inh 23, Scp-1 inhibitor 10, CSN deneddyl inh 105 and STEP inh 17.
For Nc1ccc2nc(CCCCCCCCc3nc4ccc(N)cc4[nH]3)[nH]c2c1 the results were SUMO1-SIM PPI -2, DNMT1 inh -14, LMPTP inh 65*, Scp-1 inhibitor -3, CSN deneddyl inh 3 and STEP inh 2.
COc1cccc(NC(=O)CN2C(=O)NC(c3ccccc3)(c3ccccc3)C2=O)c1 was read as SUMO1-SIM PPI 4, DNMT1 inh -8, LMPTP inh 1, Scp-1 inhibitor 3, CSN deneddyl inh -2 and STEP inh 0.
Nc1nc2ccc([N+](=O)[O-])cc2[nH]1 was read as SUMO1-SIM PPI -19, DNMT1 inh 2, LMPTP inh 0, Scp-1 inhibitor -4, CSN deneddyl inh 6 and STEP inh -1.
`N=c1c2c(-c3ccccc3)c(-c3ccccc3)n(Cc3ccccc3)c2ncn1CCCn1ccnc1` gave SUMO1-SIM PPI -10, DNMT1 inh 3, LMPTP inh 57*, Scp-1 inhibitor 29, CSN deneddyl inh 0 and STEP inh 3.
Screening CC1(c2nnc(Cc3ccccc3)o2)CC(c2ccc(OC(F)(F)F)cc2)=NO1 (stereo not drawn) returned SUMO1-SIM PPI -2, DNMT1 inh 5, LMPTP inh 2, Scp-1 inhibitor -2, CSN deneddyl inh -3 and STEP inh 0.
Screening N#CC(=C=[N-])c1nc2ccccc2nc1-[n+]1ccccc1 returned SUMO1-SIM PPI -46, DNMT1 inh 0, LMPTP inh -1, Scp-1 inhibitor 8, CSN deneddyl inh 44* and STEP inh 1.
`O=C(NCCNC(=O)c1ccc(F)cc1)c1ccc(F)cc1` gave SUMO1-SIM PPI 7, DNMT1 inh 3, LMPTP inh -1, Scp-1 inhibitor -6, CSN deneddyl inh 2 and STEP inh 0.
For CN1/C(=C/C=C(C#N)C#N)C=Cc2ccccc21 the results were SUMO1-SIM PPI 57*, DNMT1 inh -1, LMPTP inh 16, Scp-1 inhibitor -16, CSN deneddyl inh 72 and STEP inh 0.
Cc1ccc2nc(Cl)c(/C=N/NC(=O)[C@H]3C[C@@H]3c3ccccc3)cc2c1 was read as SUMO1-SIM PPI 40*, DNMT1 inh 36, LMPTP inh 4, Scp-1 inhibitor -1, CSN deneddyl inh 2 and STEP inh 3.
Screening CC(Nc1nc(-c2ccccc2F)nc2ccccc12)c1ccccc1 (stereo not drawn) returned SUMO1-SIM PPI 1, DNMT1 inh -2, LMPTP inh 74*, Scp-1 inhibitor 1, CSN deneddyl inh -1 and STEP inh 0.
Screening CCOc1cccc(CNn2cnnc2)c1OCc1ccccc1Cl returned SUMO1-SIM PPI 0, DNMT1 inh 0, LMPTP inh -2, Scp-1 inhibitor 6, CSN deneddyl inh 3 and STEP inh -3.
For CCOC(=O)C1=C(O)/C(=C\c2cccs2)N=C1C the results were SUMO1-SIM PPI -12, DNMT1 inh 13, LMPTP inh 0, Scp-1 inhibitor -14, CSN deneddyl inh -4 and STEP inh 4.
